Measurements published in ChEMBL document CHEMBL4177625, “Ability of higenamine and related compounds to enhance glucose uptake in L6 cells” (Bioorg Med Chem, 2017).
One block for each molecule: values may come before it. Active and inactive are the calls of the source. The rule behind the calls is not given here.

How the values were obtained:
Assay type in all cases: functional
[1] = biological target: Beta-2 adrenergic receptor (Rattus norvegicus) (UniProt P10608); assay: Agonist activity at beta2 adrenergic receptor in rat L6 cell lysate assessed as increase in intracellular 2-deoxyglucose uptake at 0.1 to 100 uM preincubated for 4 hrs followed by 2-deoxyglucose measured after 20 mins by fluorescence-based enzymatic assay relative to control
Beta-2 adrenergic receptor (Rattus norvegicus), sequence (P10608 whole entry, looked up): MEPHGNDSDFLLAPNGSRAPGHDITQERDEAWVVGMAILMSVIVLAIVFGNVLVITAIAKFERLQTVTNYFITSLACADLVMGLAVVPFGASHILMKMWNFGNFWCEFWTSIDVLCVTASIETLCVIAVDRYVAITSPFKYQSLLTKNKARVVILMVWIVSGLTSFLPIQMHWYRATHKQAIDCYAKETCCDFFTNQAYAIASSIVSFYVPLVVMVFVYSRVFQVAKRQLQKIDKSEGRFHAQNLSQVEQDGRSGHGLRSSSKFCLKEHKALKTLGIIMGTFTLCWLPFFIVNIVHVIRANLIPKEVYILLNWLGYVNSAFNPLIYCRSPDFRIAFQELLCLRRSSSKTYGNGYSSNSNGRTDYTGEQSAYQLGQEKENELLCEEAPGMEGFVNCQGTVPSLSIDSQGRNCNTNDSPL
In short: (§1)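 L6 rat myoblasts (JCRB9081) were grown in DMEM with 10% FBS at 37°C under 10% CO2. At confluence they were differentiated in DMEM with 2% horse serum for 6–8 days. Cells were serum-starved, then exposed to sample in serum-free DMEM for 4 h, with 100 nM insulin as the positive control. They were rinsed in KRPH buffer pH 7.4 and given 1 mM 2-deoxyglucose for 20 min. After washing, cells were lysed in 0.05 M NaOH and lysate 2-deoxyglucose was quantified enzymatically by fluorescence.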

[2] = biological target: Beta-2 adrenergic receptor (Rattus norvegicus) (UniProt P10608); assay: Agonist activity at beta2 adrenergic receptor in rat L6 cell lysate assessed as increase in intracellular 2-deoxyglucose uptake at 0.1 to 100 uM preincubated for 4 hrs followed by 2-deoxyglucose measured after 20 mins by fluorescence-based enzymatic assay relative to higenamine
In short: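 Differentiated L6 rat myotubes (2% horse serum, 6–8 days post-confluence) serum-starved, then exposed to sample in serum-free DMEM for 4 h; insulin 100 nM as positive control. Rinsed with KRPH buffer (pH 7.4), given 1 mM 2-deoxyglucose for 20 min, washed thrice, lysed in 0.05 M NaOH; lysate 2-deoxyglucose measured enzymatically by fluorescence.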

[3] = biological target: Beta-2 adrenergic receptor (Rattus norvegicus) (UniProt P10608); assay: Agonist activity at beta2 adrenergic receptor in rat L6 cell lysate assessed as increase in intracellular 2-deoxyglucose uptake at 0.5 to 100 uM preincubated for 4 hrs followed by 2-deoxyglucose measured after 20 mins by fluorescence-based enzymatic assay relative to control; in short: as §1
[4] = biological target: Beta-2 adrenergic receptor (Rattus norvegicus, UniProt P10608); assay: Agonist activity at beta2 adrenergic receptor in rat L6 cell lysate assessed as increase in intracellular 2-deoxyglucose uptake preincubated for 4 hrs followed by 2-deoxyglucose addition measured after 20 mins by fluorescence-based enzymatic assay relative to control; in short: as §1
Beta-2 adrenergic receptor, sequence (P10608 whole entry): as the sequence (P10608 whole entry, looked up) above

[5] = biological target: Beta-2 adrenergic receptor (Rattus norvegicus) (UniProt P10608); assay: Agonist activity at beta2 adrenergic receptor in rat L6 cell lysate assessed as increase in intracellular 2-deoxyglucose uptake at 100 uM preincubated for 4 hrs followed by 2-deoxyglucose measured after 20 mins by fluorescence-based enzymatic assay relative to control; in short: as §1
[6] = biological target: Beta-2 adrenergic receptor (Rattus norvegicus) (UniProt P10608); assay: Agonist activity at beta2 adrenergic receptor in rat L6 cell lysate assessed as increase in intracellular 2-deoxyglucose uptake at more than 5 uM preincubated for 4 hrs followed by 2-deoxyglucose measured after 20 mins by fluorescence-based enzymatic assay relative to control; in short: as §1
[7] = biological target: Beta-2 adrenergic receptor (Rattus norvegicus) (UniProt P10608); assay: Agonist activity at beta2 adrenergic receptor in rat L6 cell lysate assessed as increase in intracellular 2-deoxyglucose uptake at 10 to 100 uM preincubated for 4 hrs followed by 2-deoxyglucose measured after 20 mins by fluorescence-based enzymatic assay relative to control; in short: as §1

Activity [1]: Active
Structure (SMILES): COc1ccc(CC2NCCc3cc(O)c(O)cc32)cc1 (stereo unspecified)

Structure (SMILES): COc1cc2c(cc1O)C(Cc1ccc(O)cc1)NCC2 (stereo unspecified)
Activity [2]: 40%
fold change (FC) [3]: 1.6

EC50 [4]: 4500 nM
Structure (SMILES): Oc1ccc(C[C@H]2NCCc3cc(O)c(O)cc32)cc1 [(+)-HIGENAMINE]

Activity [3]: Active
fold change (FC) [5]: 1.2
Structure (SMILES): COc1cc2c(cc1O)CCNC2Cc1ccc(O)cc1 (stereo unspecified)

fold change (FC) [6]: > 2
Activity [7]: Active
Structure (SMILES): Oc1ccc(CC2NCCc3cc(O)c(O)cc32)cc1 (stereo unspecified)

Activity [7]: Active
Structure (SMILES): CNC[C@H](O)c1ccc(O)c(O)c1

EC50 [4]: 1300 nM
Structure (SMILES): OC[C@H]1O[C@@H](Oc2ccc(C[C@@H]3NCCc4cc(O)c(O)cc43)cc2)[C@H](O)[C@@H](O)[C@@H]1O

Activity [3]: Active
fold change (FC) [5]: 1.2
Structure (SMILES): CN1CCc2cc(O)c(O)cc2C1Cc1ccc(O)cc1 (stereo unspecified)

Activity [1]: Active
Structure (SMILES): COc1cc2c(cc1OC)C(Cc1ccc(O)cc1)NCC2 (stereo unspecified)

Activity [7]: Active
Structure (SMILES): NC[C@H](O)c1ccc(O)c(O)c1

EC50 [4]: 600 nM
Structure (SMILES): Oc1ccc(C[C@@H]2NCCc3cc(O)c(O)cc32)cc1 [(-)-HIGENAMINE]

EC50 [4]: 9000 nM
Structure (SMILES): OC[C@H]1O[C@@H](Oc2ccc(C[C@H]3NCCc4cc(O)c(O)cc43)cc2)[C@H](O)[C@@H](O)[C@@H]1O
